Measurements taken from PMC5248591 (Journal of Clinical Pharmacology, 2016).
Values joined by “and” are separate entries in the source; they are usually repeats but may differ in a detail not shown here. Equal values may be shown once. Read-outs that look alike come from different tables or passages of the source. Blank lines part the entries; values can stand above or below the molecule they belong to.

Assays:
relapsed CLL = details: cited from earlier work
ZAP70 = details: read-out: ZAP70 IC50; purified kinase assay; cited from earlier work
[1] = Safety and tolerability, MAD study; format: in vivo, human
PMA‐induced pERK Y204 = assay: Rat whole blood phospho‐flow: PMA‐induced pERK Y204; format: cell-based; details: 5 μM
[2] = Safety and tolerability, SAD study
[3] = system: BCR/LYN‐mediated pSYK Y352; assay: BCR signaling specificity control, pSYK Y352 in B cells, whole blood; format: cell-based, human
[4] = format: in vivo, human; details: for Fluctuation / Ae0‐24 / fe0‐24 / t1/2 / Cmax: mean (SD); for Ae0‐24 / fe0‐24: urine; for CL renal: urine and plasma
[5] = system: FcγR‐mediated DC activation; assay: Dendritic cell activation by opsonized sheep red blood cells; format: cell-based, human; details: immature DCs from healthy donors, in vitro
Procedure, shortened: (§1)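 Cells (0.5 × 10⁶/well) were preincubated 1 h with test compound, then stimulated overnight with 1 μg/mL LPS or antibody-opsonized sheep RBCs. CD80/86 and MHCII were read by flow cytometry; values are % of vehicle, n = 5.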

hind‐paw inflammation = details: rat CIA, p < 0.05, cited from earlier work
[6] = system: opRBC‐induced (FcγR) neutrophil ROS generation; assay: Neutrophil oxidative burst induced by opRBC in whole blood in vitro; format: cell-based, human
[7] = system: LPS‐induced DC activation; assay: Dendritic cell activation by LPS; format: cell-based, human; details: in vitro; 1 μM in Figure 5C
Procedure, shortened: as §1

[8] = system: PMA/PKC‐mediated pERK Y204; assay: PMA‐induced pERK Y204 in B cells, specificity control, whole blood; format: cell-based, human; details: SAD 200‐ and 300‐mg cohorts combined
[9] = SAD study: plasma and urine pharmacokinetics after a single oral dose; format: in vivo, human; details: for Ae0‐96 / fe0‐96: urine, mean (SD); for Tmax / half-life / Cmax / AUC(0-t): human, plasma
[10] = system: PMA/PKC‐induced B‐cell activation; assay: PMA‐induced B‐cell activation; format: cell-based, human
[11] = system: CD3/CD28‐induced T‐cell activation (ZAP70‐dependent); assay: T‐cell activation; format: cell-based, human; details: MAD, steady state after 10 once‐daily doses
[12] = system: fMLP‐mediated basophil degranulation; assay: fMLP‐induced basophil degranulation; format: cell-based, human
[13] = system: PMA‐induced T‐cell activation (PKC‐dependent); assay: T‐cell activation; format: cell-based, human; details: MAD, steady state after 10 once‐daily doses
DLBCL = details: phase 2 study in DLBCL; cited from earlier work
[14] = system: serum levels of CCL3 and CCL4; details: cited from earlier work
[15] = SAD 200‐ and 300‐mg cohorts combined
[16] = MAD, all dose levels, data not shown

SMILES: c1cn2cc(-c3ccc4cn[nH]c4c3)nc(Nc3ccc(N4CCOCC4)cc3)c2n1 [GS9973]
Duration of response (relapsed CLL; majority of responding patients): greater than 6 months
patients achieving decreased adenopathy (relapsed CLL; phase 2, relapsed CLL): 94.5%
patients having experienced a partial response (relapsed CLL; phase 2, relapsed CLL): 61.5%

Fluctuation ([4]; MAD day 10, 11 mg once daily): 90.7 (43.9) %
Tmax ([4]; MAD day 10, 11 mg once daily, median (min, max)): 1.5 (0.5, 2.0) Hours
Ae0‐24 ([4]; MAD day 10, 11 mg once daily): 0.4 (0.1) mg
fe0‐24 ([4]; MAD day 10, 11 mg once daily): 3.3 (1.3) %
Fluctuation ([4]; MAD day 10, 33 mg once daily): 88.0 (15.9) %
Tmax ([4]; MAD day 10, 33 mg once daily, median (min, max)): 1.5 (1.0, 2.1) Hours
Ae0‐24 ([4]; MAD day 10, 33 mg once daily): 1.3 (0.0) mg
fe0‐24 ([4]; MAD day 10, 33 mg once daily): 4.0 (0.1) %
Fluctuation ([4]; MAD day 10, 66 mg once daily): 98.8 (24.1) %
t1/2 ([4]; MAD day 10, 66 mg once daily): 61.3 Hours and 61.3 (10.2) Hours
Tmax ([4]; MAD day 10, 66 mg once daily, median (min, max)): 4.0 (2.0, 4.0) Hours
Ae0‐24 ([4]; MAD day 10, 66 mg once daily): 3.7 (0.6) mg
fe0‐24 ([4]; MAD day 10, 66 mg once daily): 5.6 (1.0) %
Fluctuation ([4]; MAD day 10, 110 mg once daily): 92.8 (30.7) %
t1/2 ([4]; MAD day 10, 110 mg once daily): 75.3 Hours and 75.3 (11.2) Hours
Tmax ([4]; MAD day 10, 110 mg once daily, median (min, max)): 3.0 (3.0, 6.0) Hours
Ae0‐24 ([4]; MAD day 10, 110 mg once daily): 6.96 (1.7) mg
fe0‐24 ([4]; MAD day 10, 110 mg once daily): 6.3 (1.5) %
intersubject variability (CV%) for exposure parameters ([4]; MAD steady state, all dose cohorts): ≤ 45%
steady state achieved ([4]; MAD, trough levels days 4, 7, 8, 9, 10): ≤ 7 days
Tmax ([4]; human, plasma, oral): 1.5 to 4 h
AUC ([4]; human, plasma, oral, 11 mg): 507 ng·h/mL
Cmax ([4]; human, plasma, oral, 11 mg, MAD day 10, 11 mg once daily): 32.6 ng/mL
AUC ([4]; human, plasma, oral, 33 mg): 1810 ng·h/mL
Cmax ([4]; human, plasma, oral, 33 mg, MAD day 10, 33 mg once daily): 118 ng/mL
AUC ([4]; human, plasma, oral, 66 mg): 4630 ng·h/mL
Cmax ([4]; human, plasma, oral, 66 mg, MAD day 10, 66 mg once daily): 317 ng/mL
AUC ([4]; human, plasma, oral, 110 mg): 8490 ng·h/mL
Cmax ([4]; human, plasma, oral, 110 mg, MAD day 10, 110 mg once daily): 557 ng/mL
CL renal ([4]; human, oral, 11 mg): 0.2 mL/min/kg
CL renal ([4]; human, oral, 33 mg): 0.2 mL/min/kg
CL renal ([4]; human, oral, 66 mg): 0.2 mL/min/kg
CL renal ([4]; human, oral, 110 mg): 0.2 mL/min/kg
Intersubject variability (%CV) of Cmax and AUClast ([9]; SAD, 6 out of 7 dose cohorts): < 40%
Ae0‐96 ([9]; SAD, single oral 30 mg): 0.4 (0.3) mg
fe0‐96 ([9]; SAD, single oral 30 mg): 1.5 (0.9) %
Ae0‐96 ([9]; SAD, single oral 100 mg): 2.4 (0.5) mg
fe0‐96 ([9]; SAD, single oral 100 mg): 2.4 (0.5) %
Ae0‐96 ([9]; SAD, single oral 200 mg): 4.3 (0.8) mg
fe0‐96 ([9]; SAD, single oral 200 mg): 2.2 (0.4) %
Ae0‐96 ([9]; SAD, single oral 300 mg): 7.0 (2.0) mg
fe0‐96 ([9]; SAD, single oral 300 mg): 2.3 (0.7) %
Ae0‐96 ([9]; SAD, single oral 400 mg): 20.2 (14.3) mg
fe0‐96 ([9]; SAD, single oral 400 mg): 5.1 (3.6) %
Tmax ([9]; oral): 1 to 4 h
half-life ([9]; oral): 57 to 94 h
Cmax ([9]; po, 3 mg): 1.5 ng/mL
Tmax ([9]; po, 3 mg): 1 h
AUC(0-t) ([9]; po, 10 mg): 150 ng·h/mL
Cmax ([9]; po, 10 mg): 10.5 ng/mL
Tmax ([9]; po, 10 mg): 1 h
half-life ([9]; po, 10 mg): 57.1 h
AUC(0-t) ([9]; po, 30 mg): 878 ng·h/mL
Cmax ([9]; po, 30 mg): 42.9 ng/mL
Tmax ([9]; po, 30 mg): 1 h
half-life ([9]; po, 30 mg): 56.7 h
AUC(0-t) ([9]; po, 100 mg): 5400 ng·h/mL
Cmax ([9]; po, 100 mg): 263 ng/mL
Tmax ([9]; po, 100 mg): 2 h
half-life ([9]; po, 100 mg): 69.8 h
AUC(0-t) ([9]; po, 200 mg): 13700 ng·h/mL
Cmax ([9]; po, 200 mg): 629 ng/mL
Tmax ([9]; po, 200 mg): 2 h
half-life ([9]; po, 200 mg): 77.2 h
AUC(0-t) ([9]; po, 300 mg): 11800 ng·h/mL
Cmax ([9]; po, 300 mg): 558 ng/mL
Tmax ([9]; po, 300 mg): 2.1 h
half-life ([9]; po, 300 mg): 93.8 h
AUC(0-t) ([9]; po, 400 mg): 22300 ng·h/mL
Cmax ([9]; po, 400 mg): 996 ng/mL
Tmax ([9]; po, 400 mg): 4 h
half-life ([9]; po, 400 mg): 65.1 h
SMILES: CC(=O)O.NC(=O)c1cnc(N[C@@H]2CCCC[C@@H]2N)nc1Nc1cccc(-n2nccn2)c1 [PRT062607, 4‐((3‐(2H‐1,2,3‐triazol‐2‐yl)phenyl)amino)‐2‐(((1R,2S)‐2‐aminocyclohexyl)amino)pyrimidine‐5‐carboxamide acetate]
IC50 (ZAP70): 1050 nM
serious adverse events ([1]; 11 to 110 mg once daily for 10 days): no SAEs
AEs considered by the investigator related to the study drug ([1]; 71 of 96 AEs): 74%
number of AEs reported ([1]; all PRT062607 doses): 96
subjects reporting AEs ([1]; all PRT062607 doses (13 subjects)): 54.2%
inhibition of PMA‐induced pERK Y204 (PMA‐induced pERK Y204): inability
overall safety and tolerability ([2]; SAD and MAD, entire range of doses): safe and well tolerated
serious adverse events ([2]; SAD, 3 to 400 mg): no serious adverse events
number of reported TEAEs ([2]; SAD, 200‐mg dose group): 15
subject incidence of TEAEs ([2]; SAD, 200‐mg dose group): 67%
number of reported TEAEs ([2]; SAD, 300‐mg dose group): 7
subject incidence of TEAEs ([2]; SAD, 300‐mg dose group): 67%
number of reported TEAEs ([2]; SAD, 400‐mg dose group): 3
subject incidence of TEAEs ([2]; SAD, 400‐mg dose group): 17%
moderate intensity TEAEs (dizziness, headache, musculoskeletal pain) ([2]; SAD, all PRT062607 doses): 3
subjects with abdominal pain ([2]; SAD, all PRT062607 doses): 3 subjects
subjects with diarrhea ([2]; SAD, all PRT062607 doses): 3 subjects
subjects with dizziness ([2]; SAD, all PRT062607 doses): 3 subjects
subjects with headache ([2]; SAD, all PRT062607 doses): 6 subjects
subjects with nausea ([2]; SAD, all PRT062607 doses): 3 subjects
subjects with rhinitis ([2]; SAD, all PRT062607 doses): 2 subjects
number of TEAEs ([2]; SAD, all subjects receiving PRT062607): 37
subjects reporting TEAEs ([2]; SAD, all subjects receiving PRT062607 (17/42)): 40%
inhibition of BCR‐mediated pSYK Y352 [3, 15]: No consistent inhibition
inhibition of LYN‐mediated pSYK ([3]; SAD study, versus plasma concentration): No concentration‐dependent inhibition
effect on FcγR‐mediated (opRBC) DC activation, surface CD80/86 and MHCII [5]: inhibited
% inhibition hind paw inflammation (hind‐paw inflammation; 10 mg/kg): 55%
% inhibition hind paw inflammation (hind‐paw inflammation; 15 mg/kg): 90%
opRBC‐induced ROS formation, concentration‐dependent ([6]; replicate experiments, different donors): inhibited
opRBC‐induced ROS generation ([6]; whole blood pretreated with 4 μM): completely abrogated
inhibition of LPS‐induced DC activation [7]: No inhibition
inhibition of PMA‐mediated pERK Y204 [8]: No consistent inhibition
effect on PMA stimulation (SYK‐independent) [10, 16]: no effect
inhibition of PMA‐induced B‐cell activation [10, 15]: no inhibition
effect on CD3/CD28‐induced T‐cell activation [11]: no effect
effect on fMLP stimulation (SYK‐independent) [12, 16]: no effect
inhibition of fMLP‐mediated basophil degranulation [12, 15]: No inhibition
effect on PMA‐induced T‐cell activation [13]: no effect

SMILES: COc1cc(Nc2ncc(F)c(Nc3ccc4c(n3)N(COP(=O)(O)O)C(=O)C(C)(C)O4)n2)cc(OC)c1OC [fostamatinib]
overall response rate (DLBCL): 3%

SMILES: C=CC(=O)N1CCC[C@@H](n2nc(-c3ccc(Oc4ccccc4)cc3)c3c(N)ncnc32)C1 [ibrutinib]
inhibition of serum CCL3 and CCL4 markers [14]: > 90%
